Most compounds without a hit are left out; they make up all but 1.5% or so of the library.
APJ antagonist: APJ receptor antagonism. P35414. CHO-K1 APJ beta-arrestin complementation, luminescence. inhibition, % at 20 µM. 330,000 compounds, 0.32% hits. AID 2521;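 active = inhibition above about 40% at 20 µM, limit read from the data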;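 note: cells challenged with 10 nM apelin-13 agonist together with compound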
CXCR6 block: inhibitors of human CXCR6 receptor. 360,000 compounds, 0.36% hits. O00574. inhibition, % at 20 µM. AID 602244. CHO-K1 PathHunter CXCR6 beta-arrestin, luminescence; in the data active = inhibition above about 34%, passing the limit was not always enough;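 note: antagonist mode with CXCL16 agonist at 10 nM final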
APJ ag: APJ receptor agonism. P35414. CHO-K1 APJ PathHunter beta-arrestin, luminescence; 0% DMSO wells, 100% apelin. activation, % at 20 µM. 330,000 compounds, 0.11% hits. AID 2520;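 active = activation more than six SD over the plate average, tested at 20 µM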
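Material: CHO-K1 APJ beta-arrestin complementation cell line; Input: cell density 1000 per well; Incubation: compound stimulation 90 min at 25 °C, detection 60 min; Signal: luminescence from split beta-galactosidase complementation, Galacton Star/Emerald II substrate; Controls: DMSO-only wells as negative, 10 nM Apelin-13 as positive control.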
CCR6 antag: blocks CCL20-driven beta-arrestin recruitment at human CCR6 | 340,000 compounds, 0.49% hits | inhibition, % at 20 µM | CHO-K1 CCR6 PathHunter beta-arrestin, luminescence, CCL20-stimulated;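 active = compounds whose inhibition of the agonist-driven luminescence signal at 20 µM reaches about 50%, limit read from the data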;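 note: cells stimulated with CCL20 at 14 nM final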
Target sequence (P51684 whole entry, looked up): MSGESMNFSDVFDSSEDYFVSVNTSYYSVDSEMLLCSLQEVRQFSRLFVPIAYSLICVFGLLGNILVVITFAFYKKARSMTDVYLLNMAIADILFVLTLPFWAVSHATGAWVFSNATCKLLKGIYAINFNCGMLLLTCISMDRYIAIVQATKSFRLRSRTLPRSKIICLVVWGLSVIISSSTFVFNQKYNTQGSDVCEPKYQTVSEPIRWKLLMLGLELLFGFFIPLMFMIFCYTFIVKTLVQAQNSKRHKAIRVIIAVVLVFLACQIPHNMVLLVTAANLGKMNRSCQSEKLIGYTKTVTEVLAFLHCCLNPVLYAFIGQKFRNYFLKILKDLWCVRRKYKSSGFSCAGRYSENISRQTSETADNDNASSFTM
hiPSC survival: increases survival of single human iPS cells; hiPSC single-cell survival, ATPlite luminescence; 100% = ROCK inhibitor wells, 0% = DMSO; 360,000 compounds, 0.044% hits; survival enhancement, % at 20 µM; AID 602274; in the data active = survival enhancement above about 18%;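 note: cells exposed to compounds for 16 hours before the ATP read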
EBI2 antag: antagonists of human EBI2 receptor; EBI2 beta-arrestin recruitment, luminescence, 7a,25-OHC stimulated; 360,000 compounds, 0.81% hits; inhibition, % at 5 µM; P32249; in the data active = inhibition above about 38%;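 note: enzyme fragment complementation signal reports receptor beta-arrestin coupling in cells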
EBI2 antag conf: confirmation of human EBI2 receptor antagonists; shares compounds with EBI2 antag; EBI2 beta-arrestin luminescence, 7a,25-OHC antagonism; inhibition, % at 5 µM; 2,400 compounds, 29% hits; AID 651997;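 active = inhibition of at least 50%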
EBI2 agonist: EBI2 agonism counter-screen; AID 652000; EBI2-expressing cells, agonist mode, luminescence, 60 min; 0% vehicle, 100% 7α,25-dihydroxycholesterol control; 2,400 tested, under 10 active; activation, % at 5 µM; shares compounds with EBI2 antag;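 active = activation of at least 50%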
bGal cs: counter-screen for EBI2 antagonists: E. coli beta-galactosidase inhibition | shares compounds with EBI2 antag | purified beta-galactosidase, luminescent Galacton Star, 15 min | inhibition, % at 5 µM | 2,400 compounds, 1% hits | AID 652176;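 active = replicate-average signal at least 3 plate SD below neutral wells, shown as high inhibition, flagging enzyme-inhibiting false positives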;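 note: higher means stronger loss of beta-gal luminescence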
A number is an active result; 0 = inactive; - = not tested or not shown.

SMILES	APJ antagonist	CXCR6 block	APJ ag	CCR6 antag	hiPSC survival	EBI2 antag	EBI2 antag conf	EBI2 agonist	bGal cs
COc1ccc(C(=O)/C=C/c2ccc(F)cc2)c(OC(=O)c2ccc([N+](=O)[O-])cc2)c1	0	0	0	0	0	54	0	0	0
O=C(c1ccc(Cl)cc1)N1CCN(C(=O)C2CCCCC2)CC1	0	0	0	0	0	60	0	0	0
CCN(Cc1ccccc1)C(c1cccs1)c1nnnn1C1CCCCC1 (stereo not drawn)	0	0	0	0	0	49.4	0	0	0
Cc1cc(OCC(=O)N(C)Cc2ccccc2)cc(C)c1Cl	0	0	0	0	0	87	65	0	0
O=C(COc1ccccc1)Nc1ccc(S(=O)(=O)Nc2ccccn2)cc1	0	0	0	0	0	0	-	-	-
Cc1ccc2c(c1)[C@H]1[C@H](CO2)[C@H](c2ccccc2)[C@]2(C)C(=O)N(Cc3ccc(F)cc3)CC(=O)N12	0	0	0	0	0	0	-	-	-
Cc1ccc(-c2ccc(C(=O)NCCCNC(=O)c3cnccn3)o2)cc1Cl	0	0	0	0	0	0	-	-	-
O=C(NCc1ccccc1)c1ccc(Oc2ccc(C(=O)NCc3ccccc3)cc2)cc1	0	0	0	0	0	47	0	0	0
CC(Oc1ccc2oc3ccccc3c2c1)C(=O)NC12CC3CC(CC(C3)C1)C2 (stereo not drawn)	0	0	0	0	0	54	0	0	0
C#CCN(C[C@@H]1[C@@H](OC(=O)NCc2ccccc2F)[C@@H](OC(=O)NCc2ccccc2F)Cn2c(=O)n(CCCCCC)c(=O)n21)S(=O)(=O)c1ccc(C)cc1	-	0	-	-	0	0	-	-	-
COc1cc(Nc2nc3c(N)cc(C(F)(F)F)cc3nc2-c2ccccc2)cc(OC)c1OC	-	0	-	0	0	0	-	-	-
O=C(c1ccc2c(c1)OCO2)N1CCN(S(=O)(=O)c2ccc(Br)cc2Cl)CC1	0	0	0	0	0	52	0	0	0
O=C(NCC(c1ccco1)N1CCN(c2ccccc2F)CC1)c1cccs1 (stereo not drawn)	0	0	0	0	0	0	-	-	-
CCc1c(C(=O)N/N=C/c2ccc(OCc3ccc(F)cc3)c(OC)c2)nnn1-c1nonc1N	0	0	0	0	0	0	-	-	-
Cc1ccc2nc(-c3ccc(C#N)cc3)c(Cc3ccccc3C(F)(F)F)n2c1	-	0	-	-	0	47	0	0	0
O=C(NCCCn1ccnc1)c1ccc(Cl)s1	0	0	0	0	0	0	-	-	-
CC(C)N(C(=O)COC(=O)c1cccc(N(C)C)c1)c1ccccc1	0	0	0	0	0	0	-	-	-
COc1ccc(N2CCN(Cc3nc4cc(Cl)ccc4c(=O)[nH]3)CC2)cc1	0	0	0	0	0	0	-	-	-
CSc1nsc(NN)n1	-	0	-	-	0	0	-	-	-
COc1ccc(/C=C/C(=O)NCC(=O)N/N=C/c2cccnc2)cc1	0	0	0	0	0	0	-	-	-
O=C(COc1ccc(Br)cc1)Nc1ccc(S(=O)(=O)Nc2ccccn2)cc1	0	0	0	0	0	43	0	0	0
Cc1ccc(C)c(S(=O)(=O)N2CCN(C(=O)CCc3nc4ccccc4c(=O)[nH]3)CC2)c1	0	0	0	0	0	0	-	-	-
COc1ccccc1NC(=O)N(C)C[C@H]1Oc2ncc(Br)cc2C(=O)N([C@H](C)CO)C[C@H]1C	-	0	-	-	0	0	-	-	-
COc1ccc(C(=O)NC23CC4CC(CC(C4)C2)C3)cc1	0	0	0	0	0	0	-	-	-
CC(C)Cc1ccc(CN2C(C)C(=O)N(Cc3cn(Cc4ccco4)nn3)CCS2(=O)=O)cc1 (stereo not drawn)	-	0	-	-	0	0	-	-	-
SMILES	APJ antagonist	CXCR6 block	APJ ag	CCR6 antag	hiPSC survival	EBI2 antag	EBI2 antag conf	EBI2 agonist	bGal cs
CC(=O)c1ccc(Nc2nc(-c3sc(C)nc3C)cs2)cc1	-	0	-	-	0	51	0	0	0
COC(=O)c1cc(C(=O)OCC(=O)c2ccc3c(c2)NC(=O)CO3)cc([N+](=O)[O-])c1	0	0	0	0	0	0	-	-	-
COc1cc(/C=C2\CCC(C3CCCC3)C2=O)cc(OC)c1OC (stereo not drawn)	0	0	0	0	0	0	-	-	-
Cc1nn(CCCC(=O)NCc2ccc(F)cc2)c(=O)c2nccn12	0	0	0	0	0	0	-	-	-
COc1ccccc1/C=C/C(=O)Oc1cccc2cccnc12	0	0	0	0	0	0	-	-	-
CCOc1cc(/C=N/NC(=O)c2nnn(-c3nonc3N)c2C)ccc1OCc1ccc(F)cc1	0	0	0	0	0	52	0	0	0
O=C(c1cc2cc(F)ccc2[nH]1)N1CCC(Cc2ccccc2)CC1	0	0	0	0	0	88	63	0	0
O=C1CC2(CCN(C(=O)COc3ccccc3)CC2)Oc2ccccc21	0	0	0	0	0	46	0	0	0
N#Cc1ccc(-c2ccc(F)cc2)nc1SCC(=O)Nc1sc2c(c1C#N)CCC2	0	0	0	0	0	53	0	0	0
COc1ccc2c(c1)/C(=C/c1cc(OC)c(OC)c(OC)c1)C(=O)N2	-	0	-	0	0	0	-	-	-
COc1cccc(OCCNc2cc(N3CCOCC3)ccc2[N+](=O)[O-])c1	0	0	0	0	0	44	0	0	0
OC[C@@H]1CN(Cc2ccc(-c3ccccc3)cc2)C[C@H](n2cnc3c(NC4CC4)ncnc32)O1	-	0	-	-	0	65	65	0	0
COc1ccc(C(=O)/C=C2\C(=O)Nc3ccc(Br)cc32)cc1	-	0	-	0	0	78	70	0	0
O=C(COc1ccccc1)NCC(=O)N/N=C/c1ccc(Br)cc1	0	0	0	0	0	38	0	0	0
CCCCOC(=O)Nc1nnc(/C=C/c2ccc(OC)cc2)s1	0	0	0	0	0	55	0	0	0
O=C1CC2(CCN(C(=O)C3CC(=O)N(c4ccccc4)C3)CC2)Oc2ccccc21 (stereo not drawn)	0	0	0	0	0	65	0	0	0
O=C(c1cc2ccccc2o1)N1CCN(Cc2nc3ccccc3s2)CC1	-	0	-	-	0	68	55	0	0
CN1CCN(C(=O)/C=C/c2ccc3c(c2)OCO3)CC1	0	0	0	0	0	0	-	-	-
CC1C(O)=C(c2ccccc2)P(=O)(Cc2ccccc2)C1C (stereo not drawn)	-	0	-	-	0	0	-	-	-
CS(=O)(=O)c1ccc(Cl)c(NC(=O)CSc2nnc3n2CCCCC3)c1	-	0	-	-	0	0	-	-	-
COC(=O)[C@@]12C[C@@H](CC(=O)NCCCCc3ccccc3)C(=O)N(Cc3ccc4c(c3)OCO4)C1=CCC(C)(C)C2	-	-	-	-	-	35	0	0	0
Oc1ccc(C[C@H]2CNC(=S)N2CC2CCCN2C[C@H](Cc2ccccc2)N2C[C@H](Cc3ccc(O)cc3)N(CCc3ccccc3)C2=S)cc1 (stereo partly drawn)	-	0	-	0	0	0	-	-	-
O=C(COc1ccc(Cl)cc1)N1CCN(C(=O)c2ccccc2F)CC1	0	0	0	0	0	82	0	0	0

Screening results deposited in PubChem by Sanford-Burnham Center for Chemical Genomics.
